Laboratory results as given in ChEMBL document CHEMBL3352386, “Development of chiral praziquantel analogues as potential drug candidates with activity to juvenile Schistosoma japonicum” (2014).

Tests used:
Schistosoma japonicum [1] = assay: Antischistosomal activity against adult Schistosoma japonicum assessed as worm survival at 80 uM after 72 hrs (reference value: 100%); format: functional
In short: (§1)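 Five adult male S. japonicum worms recovered 6 weeks post-infection from female ICR Kunming mice, in duplicate dishes of bicarbonate-buffered DMEM with 20% newborn calf serum, penicillin, streptomycin and amphotericin B. Compound diluted from DMSO stock; DMSO control. Kept at 37 °C, 5% CO2, observed daily by stereomicroscope. Survival% = surviving/total worms × 100.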

Schistosoma japonicum [2] = assay: Antischistosomal activity against adult Schistosoma japonicum assessed as vitality reduction at 50 uM after 72 hrs (reference value: 0%); format: functional
Schistosoma japonicum [3] = assay: Antischistosomal activity against adult Schistosoma japonicum assessed as vitality reduction at 100 uM after 72 hrs (reference value: 0%); format: functional
Schistosoma japonicum [4] = assay: Antischistosomal activity against adult Schistosoma japonicum assessed as vitality reduction at 80 uM after 72 hrs (reference value: 0%); format: functional
Schistosoma japonicum [5] = assay: Antischistosomal activity against juvenile Schistosoma japonicum assessed as worm survival at 50 uM after 24 hrs (reference value: 100%); format: functional
In short: (§2)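 Nine juvenile S. japonicum worms recovered 17 days post-infection from female ICR Kunming mice, in duplicate dishes of bicarbonate-buffered DMEM with 20% newborn calf serum plus penicillin, streptomycin and amphotericin B. Compound diluted from DMSO stock. Held at 37 °C, 5% CO2, with daily stereomicroscope scoring. Survival% = surviving/total worms × 100.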

Schistosoma japonicum [6] = assay: Antischistosomal activity against juvenile Schistosoma japonicum assessed as vitality reduction at 50 uM after 24 hrs (reference value: 0%); format: functional
Schistosoma japonicum [7] = assay: Antischistosomal activity against juvenile Schistosoma japonicum assessed as worm survival at 50 uM after 48 hrs (reference value: 100%); format: functional; in short: as §2
Schistosoma japonicum [8] = assay: Antischistosomal activity against juvenile Schistosoma japonicum assessed as vitality reduction at 50 uM after 48 hrs (reference value: 0%); format: functional
Schistosoma japonicum [9] = assay: Antischistosomal activity against juvenile Schistosoma japonicum assessed as worm survival at 50 uM after 72 hrs (reference value: 100%); format: functional; in short: as §2
Schistosoma japonicum [10] = assay: Antischistosomal activity against juvenile Schistosoma japonicum assessed as vitality reduction at 50 uM after 72 hrs (reference value: 0%); format: functional
Schistosoma japonicum [11] = assay: Antischistosomal activity against adult Schistosoma japonicum assessed as vitality reduction at 50 uM after 24 hrs (reference value: 0%); format: functional
Schistosoma japonicum [12] = assay: Antischistosomal activity against adult Schistosoma japonicum assessed as worm survival at 80 uM after 24 hrs (reference value: 100%); format: functional; in short: as §1
Schistosoma japonicum [13] = assay: Antischistosomal activity against adult Schistosoma japonicum assessed as worm survival at 100 uM after 24 hrs (reference value: 100%); format: functional; in short: as §1
Schistosoma japonicum [14] = assay: Antischistosomal activity against adult Schistosoma japonicum assessed as worm survival at 50 uM after 24 hrs (reference value: 100%); format: functional; in short: as §1
Schistosoma japonicum [15] = assay: Antischistosomal activity against adult Schistosoma japonicum assessed as vitality reduction at 100 uM after 24 hrs (reference value: 0%); format: functional
Schistosoma japonicum [16] = assay: Antischistosomal activity against adult Schistosoma japonicum assessed as vitality reduction at 80 uM after 24 hrs (reference value: 0%); format: functional
Schistosoma japonicum [17] = assay: Antischistosomal activity against adult Schistosoma japonicum assessed as worm survival at 50 uM after 48 hrs (reference value: 100%); format: functional; in short: as §1
Schistosoma japonicum [18] = assay: Antischistosomal activity against adult Schistosoma japonicum assessed as worm survival at 100 uM after 48 hrs (reference value: 100%); format: functional; in short: as §1
Schistosoma japonicum [19] = assay: Antischistosomal activity against adult Schistosoma japonicum assessed as worm survival at 80 uM after 48 hrs (reference value: 100%); format: functional; in short: as §1
Schistosoma japonicum [20] = assay: Antischistosomal activity against adult Schistosoma japonicum assessed as vitality reduction at 50 uM after 48 hrs (reference value: 0%); format: functional
Schistosoma japonicum [21] = assay: Antischistosomal activity against adult Schistosoma japonicum assessed as vitality reduction at 100 uM after 48 hrs (reference value: 0%); format: functional
Schistosoma japonicum [22] = assay: Antischistosomal activity against adult Schistosoma japonicum assessed as vitality reduction at 80 uM after 48 hrs (reference value: 0%); format: functional
Schistosoma japonicum [23] = assay: Antischistosomal activity against adult Schistosoma japonicum assessed as worm survival at 50 uM after 72 hrs (reference value: 100%); format: functional; in short: as §1
Schistosoma japonicum [24] = assay: Antischistosomal activity against adult Schistosoma japonicum assessed as worm survival at 100 uM after 72 hrs (reference value: 100%); format: functional; in short: as §1
Schistosoma japonicum [25] = assay: Antischistosomal activity against juvenile Schistosoma japonicum infected in ICR Kunming mouse assessed as worm reduction at 200 mg/kg, po for 5 days beginning on day 14 after infection (reference value: 0%)

SMILES | survival at 80 µM (Schistosoma japonicum [1]) [%] | inhibition at 50 µM (Schistosoma japonicum [2]) [%] | inhibition at 100 µM (Schistosoma japonicum [3]) [%] | inhibition at 80 µM (Schistosoma japonicum [4]) [%] | survival at 50 µM (Schistosoma japonicum [5]) [%] | inhibition at 50 µM (Schistosoma japonicum [6]) [%] | survival at 50 µM (Schistosoma japonicum [7]) [%] | inhibition at 50 µM (Schistosoma japonicum [8]) [%] | survival at 50 µM (Schistosoma japonicum [9]) [%] | inhibition at 50 µM (Schistosoma japonicum [10]) [%] | inhibition at 50 µM (Schistosoma japonicum [11]) [%] | survival at 80 µM (Schistosoma japonicum [12]) [%] | survival at 100 µM (Schistosoma japonicum [13]) [%] | survival at 50 µM (Schistosoma japonicum [14]) [%] | inhibition at 100 µM (Schistosoma japonicum [15]) [%] | inhibition at 80 µM (Schistosoma japonicum [16]) [%] | survival at 50 µM (Schistosoma japonicum [17]) [%] | survival at 100 µM (Schistosoma japonicum [18]) [%] | survival at 80 µM (Schistosoma japonicum [19]) [%] | inhibition at 50 µM (Schistosoma japonicum [20]) [%] | also measured
O=C1CCC(C(=O)N2CC(=O)N3CCc4ccccc4C3C2)CC1 (racemic) | 100 | 66.7 | 55.3 | 66.7 | 69.2 | 35.8 | 69.2 | 34.6 | 69.2 | 34.6 | 40 | 100 | 100 | 100 | 46.7 | 48.9 | 100 | 100 | 100 | 64.5 | inhibition at 100 µM (Schistosoma japonicum [21]): 60%; inhibition at 80 µM (Schistosoma japonicum [22]): 64.5%; survival at 50 µM (Schistosoma japonicum [23]): 100%; survival at 100 µM (Schistosoma japonicum [24]): 100%; inhibition in vivo at 200 mg/kg (Schistosoma japonicum [25]): 27.7%
O=C1CCC(C(=O)N2CC(=O)N3CCc4ccccc4C3C2)C1 (racemic) | 100 | 0 | 8.7 | 0 | 54.2 | 55.6 | 54.2 | 55.6 | 54.2 | 54.3 | 0 | 100 | 100 | 100 | 17.8 | 23.3 | 100 | 100 | 100 | 0 | inhibition at 100 µM (Schistosoma japonicum [21]): 13.3%; inhibition at 80 µM (Schistosoma japonicum [22]): 13.3%; survival at 50 µM (Schistosoma japonicum [23]): 100%; survival at 100 µM (Schistosoma japonicum [24]): 100%; inhibition in vivo at 200 mg/kg (Schistosoma japonicum [25]): 37.4%
